{"data": "Assay results collected from several papers", "cell line": "T47D", "effect on": "cell growth or viability", "note": "Protocols differ between the studies behind these lines. pIC50: −log10 of the molar value."}
{"Compound": "O=C1Nc2ccccc2C1=NNc1nnc2n1N=C(c1ccccc1)CS2", "test": "SRB", "setting": "10 µM", "quantity": "inhibition", "value": "36%"}
{"Compound": "CCCCCCCC(=O)NCC(=O)OC", "test": "MTT", "setting": "10 µM, 48 h", "quantity": "inhibition", "value": "23%"}
{"Compound": "COc1ccc(-c2ccc(-c3ccc(C(=N)N)nc3)s2)cc1Cl", "test": "SRB", "quantity": "GI50", "value": "1990 nM"}
{"Compound": "O=C1C[C@@H](c2ccc(O)cc2)Oc2cc(O)cc(O)c21", "test": "MTT", "setting": "48 h", "quantity": "pIC50", "value": 5.38}
{"Compound": "COc1ccc(-c2ccc(-c3ccc(C(=N)N)nc3)s2)cc1", "test": "SRB", "quantity": "GI50", "value": "1920 nM"}
{"Compound": "COc1ccc(C(=O)/C=C/c2cccc(Cl)c2)cc1S(N)(=O)=O", "test": "SRB", "setting": "48 h", "quantity": "GI50", "value": "2100 nM"}
{"Compound": "COc1cccc(Oc2ccccc2NC(=O)CNC(=O)c2cccc3ccccc23)c1", "test": "SRB", "setting": "48 h", "quantity": "GI50", "value": "138 nM"}
{"Compound": "CC/C(=C(/c1ccc(OCCNC)cc1)c1ccc(B2OC(C)(C)C(C)(C)O2)cc1)c1ccccc1", "setting": "5 days", "quantity": "pIC50", "value": 5.06}
{"Compound": "COc1ccccc1/C=C/C(=O)c1ccc(OC)c(S(N)(=O)=O)c1", "test": "SRB", "setting": "10 µM", "quantity": "inhibition", "value": "83%"}
{"Compound": "CC/C(=C(\\c1ccc(O)cc1)c1ccc(OCCNC)cc1)c1ccccc1", "setting": "5 days", "quantity": "pIC50", "value": 5.37}
{"Compound": "CC[C@H](C)C(=O)O[C@H]1C[C@H](O)C=C2C=C[C@H](C)[C@H](CC[C@@H](O)C[C@@H](O)CC(=O)O)[C@H]21", "test": "SRB", "setting": "72 h", "quantity": "IC50", "value": "133 µg/mL"}
